# High-throughput results deposited in PubChem by The Scripps Research Institute Molecular Screening Center.
# OXTR potentiate – potentiates the human oxytocin receptor response; CHO-OTR cells, Fluo-8 calcium fluorescence, potentiator mode; 0% = oxytocin EC15, 100% = EC100; activation, % at 3 µM; 320,000 compounds, 0.061% hits;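 active means activation above that plate's cutoff, the mean activation of tested compounds plus 3 SD, cut at about 6.6% in these data, passing the limit was not always enough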
#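 System: human OTR in CHO cells; Also added: sub-maximal oxytocin, roughly EC15; Timing: compound 6 min at room temperature before oxytocin, 100 s read; Technique: Fluo-8 intracellular calcium fluorescence, ex 470-495, em 515-575 nm; Controls: oxytocin EC15 low and EC100 high; Replication: singlicate.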
# TAAR1 ag – agonists of human TAAR1. 360,000 compounds, 0.99% hits. Q96RJ0. activation, % at 3 µM. AID 624467. CHO RD-HGA16 TAAR1, Fluo-8 calcium fluorescence; vehicle wells 0%, saturating PEA agonist 100%;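 active means activation above the mean activation of all test compounds in the run plus 3 SD, cut at about 38% in these data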
#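 System: CHO-derived RD-HGA16 cells with stable Gα16 and human TAAR1. Times: 17-24 h plating, Fluo-8 75 min 37 °C, 30 min RT. Measured by: calcium-sensitive Fluo-8 signal, excitation 470-495, emission 515-575 nm. Read-out basis: % activation relative to PEA EC100 response. Control set: DMSO and PEA EC100. Repeats: no replicates (n 1).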
# V1R ag counter – activates human V1a receptor in oxytocin agonist counter-screen. 320,000 compounds, 0.25% hits. CHO-V1R cells, Fluo-8 calcium fluorescence, agonist mode; 0% DMSO, 100% 3 nM vasopressin. activation, % at 3 µM;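 active means activation above the mean activation of all tested compounds plus 3 SD, per screening run, cut at about 20% in these data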;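 further: signal is peak over basal fluorescence ratio across a 100 second FLIPR read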
# Target sequence (P37288 whole entry, looked up): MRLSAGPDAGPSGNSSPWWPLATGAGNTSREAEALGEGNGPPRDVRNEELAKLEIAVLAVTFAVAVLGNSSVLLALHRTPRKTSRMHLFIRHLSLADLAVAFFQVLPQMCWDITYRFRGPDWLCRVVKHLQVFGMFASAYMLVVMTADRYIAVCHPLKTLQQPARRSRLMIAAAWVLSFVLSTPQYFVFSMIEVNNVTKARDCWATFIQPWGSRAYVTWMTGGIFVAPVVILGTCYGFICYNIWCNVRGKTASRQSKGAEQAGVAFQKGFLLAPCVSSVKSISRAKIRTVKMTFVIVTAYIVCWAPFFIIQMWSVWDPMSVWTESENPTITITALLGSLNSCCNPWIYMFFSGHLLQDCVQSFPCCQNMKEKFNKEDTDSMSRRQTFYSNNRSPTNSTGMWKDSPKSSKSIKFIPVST
# TAAR1 antag – human TAAR1 antagonism; 360,000 compounds, 1.5% hits; CHO RD-HGA16 TAAR1, Fluo-8 calcium fluorescence, antagonist; Q96RJ0; inhibition, % at 3 µM; AID 624466;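 active means inhibition above a per-plate cutoff, the mean inhibition of test compounds on that plate plus 3 SD, cut at about 49% in these data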
#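 System: RD-HGA16 CHO cells with stable hTAAR1 and Gα16 | Probe or stimulus: EC80 β-phenethylamine stimulus | Dosing: 3 µM, single point | Times: Dye loading 75 min at 37 °C, then 30 min room temperature | Measured by: Fluo-8 calcium-sensitive fluorescence | Read-out basis: % inhibition of agonist calcium response | Replicates: n of 1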
# OXTR ag – human OXTR agonism. P30559. 320,000 compounds, 0.32% hits. activation, % at 3 µM. CHO-OTR cells, Fluo-8 calcium fluorescence; normalized: DMSO 0%, oxytocin 100%. AID 2435;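 active means activation above the mean of all tested compounds plus 3 SD, cutoff set per screening run, cut at about 20% in these data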;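 further: peak over basal fluorescence ratio from a 100 s FLIPR kinetic read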
# A number is an active result; - = inactive; . = not tested or not shown. Most compounds without a hit are left out; they make up all but 2.3% or so of the library.
SMILES,OXTR potentiate,TAAR1 ag,V1R ag counter,TAAR1 antag,OXTR ag
CC(C)c1ccc(C(CC(=O)O)N2Cc3ccccc3C2=O)cc1 (centres undefined),-,-,-,-,-
COc1ccc2nc(NC(=O)C3CC(=O)N(c4ccccc4)C3)sc2c1 (centres undefined),-,-,-,-,-
CNCCNC[C@H](Cc1cccc2ccccc12)NCCc1ccccc1,-,37.6,-,-,-
COC(=O)c1c(C(=O)OC)c2ccccn2c1C(=O)c1ccc([N+](=O)[O-])cc1,-,-,-,-,-
COc1cc(/C=C(/C#N)C(=O)NC(C)c2ccccc2)cc(OC)c1O (centres undefined),-,-,-,-,-
CN(CC(=O)Nc1cccc(F)c1)C(=O)c1ccc2c(c1)CC(c1ccccc1)OC2=O (centres undefined),.,-,.,58.4,.
CCC(C)(C)NC(=O)C(c1cccs1)N(C(=O)c1ccn[nH]1)c1ccccc1 (centres undefined),-,-,-,-,-
O=C(c1ccccc1)c1ccc2nc(-c3ccc(NC(=O)c4ccccc4Br)cc3)[nH]c2c1,-,-,-,68,-
COc1ccc(S(=O)(=O)CC(=O)c2cc3cc(Br)ccc3oc2=O)cc1,-,42.4,-,-,-
CS(=O)(=O)c1[nH]nc(-c2ccccc2Cl)c1C#N,-,-,-,-,-
COc1ccc(/C=C(\C#N)c2nc3ccc(C)cc3[nH]2)cc1Oc1ccc(C(F)(F)F)cc1[N+](=O)[O-],-,-,-,-,-
O=C(Nc1nc(-c2ccc(S(=O)(=O)N3CCCC3)cc2)cs1)C1COc2ccccc2O1 (centres undefined),-,-,-,57,-
CCOc1ccc(NC(=O)CN(C)C(=O)c2cc(-c3ccco3)nc3ccccc23)cc1OCC,.,-,.,52,.
Cc1ccccc1OCCn1ccnc1,-,-,-,-,-
Cn1cc(C2=C(c3ccc(Cl)cc3Cl)C(=O)NC2=O)c2ccccc21,-,-,31,-,29
COc1ccc(CNn2c(-c3cccs3)nc3ccccc3c2=O)cc1OC,-,-,-,51,-
COc1ccc(NC(=O)c2cc(-c3ccncc3)nc3ccccc23)c(OC)c1,-,-,-,-,-
O=C(Nc1ccc2c(c1)CCCN2C(=O)c1cccs1)c1c(F)cccc1F,-,-,-,-,-
C#CCOc1ccccc1C(=O)NNc1ccc([N+](=O)[O-])cc1[N+](=O)[O-],.,-,.,-,.
Cc1nn(-c2ccccc2)c(N2CCCC2)c1/C=N/NC(=O)c1cc(-c2cccnc2)nc2ccccc12,-,-,-,51,-
CCOC(=O)C1(C)CCCN(C(=O)c2ccc(F)cc2Cl)C1 (centres undefined),.,-,.,-,.
COc1ccccc1NC(=O)C1=C(C)Nc2nnnn2C1c1cc(Br)ccc1OC (centres undefined),-,48,-,-,-
N#Cc1ccc(OCCCN2CCC(C(O)(C3=CCCC3)c3ccccc3)CC2)cc1 (centres undefined),.,-,.,-,.
OC1(C#Cc2c(-c3ccsc3)sc3ccccc23)CCCCC1,.,-,.,-,.
Cc1cccc(C(=O)OCC(=O)Nc2c(C)nn(-c3ccccc3)c2C)c1O,-,-,-,-,-
SMILES,OXTR potentiate,TAAR1 ag,V1R ag counter,TAAR1 antag,OXTR ag
CC(C)CNC(=O)COC(=O)c1c2c(nc3ccccc13)/C(=C\c1cccs1)CC2,.,-,.,50,.
COc1cc(NC(=O)COc2cc(O)c3c(c2)OC(C)(C)CC3=O)cc(OC)c1OC,-,-,-,70,-
Clc1ccc(SCCOCCN2CCc3ccccc3C2)cc1,-,38.0,-,-,-
COCCN1Cc2cccc(C(=O)Nc3cccc(-c4nc5ccccc5[nH]4)c3)c2C1=O,-,-,-,61,-
COc1cc(C)c(NC(=O)C2CCN(S(=O)(=O)c3cccs3)CC2)cc1OC,-,-,-,-,-
NCCc1ccn[nH]1,-,39.8,-,-,-
O=C(Oc1cccc(Nc2ncnc3ccccc23)c1)c1ccccc1Cl,-,-,-,73.6,-
CC(Oc1ccc(Cl)cc1Cl)c1nc(-c2ccc(NC(=O)c3cccnc3)cc2)no1 (centres undefined),-,-,-,57,-
COc1cc(CCC(C)=O)ccc1OC(=O)c1c(-c2c(F)cccc2Cl)noc1C,.,-,.,-,.
COc1ccc(C(=O)NCCS(=O)(=O)NCc2cccnc2)cc1,-,-,-,-,-
Cc1nn(-c2ccccc2)c2c1C(c1ccc([N+](=O)[O-])cc1)N1C(=N2)C(=O)Nc2ccccc21 (centres undefined),-,-,-,50.5,-
N=C1/C(=C\c2ccc(-c3cccc(Cl)c3)o2)C(=O)N=C2SC=C(c3ccccc3)N12,-,-,-,-,-
COc1ccc([C@H]2CC(=O)C=C(c3cccc(OC)c3OC)C2)cc1OC,-,-,-,52,-
CCOc1ccc(NC(=O)CN(C)C(=O)c2cn(-c3ccc(C)cc3)nc2-c2cccc(OC)c2)cc1OCC,.,-,.,64,.
CCC(CC)N1CCN(Cc2nc3ccc([N+](=O)[O-])cc3c(=O)n2-c2ccccc2F)CC1,-,-,-,-,-
C#CCOCCOCCOCCNc1nc(N2CCN(C(=O)CCCCCCCCCCNC(=O)[C@@H](CCC(=O)O)n3cc(CCCCCN)nn3)CC2)nc(N2CCN(C(=O)CCCCCCCCCCNC(=O)[C@H](CO)n3cc(CCCCCN)nn3)CC2)n1,-,.,-,.,-
O=S1(=O)CC(N2CCCC2)CN1Cc1cn(Cc2ccc(C(F)(F)F)cc2)nn1 (centres undefined),.,-,.,-,.
COCCn1c(SCC(=O)N2CCCCC2)nc2c(c1=O)SC(C)C2 (centres undefined),-,-,-,-,-
C[C@H](CO)N1C[C@H](C)[C@@H](CN(C)C(=O)C2CC2)OCc2cn(nn2)CCCC1=O,.,-,.,-,.
Cc1cc(Br)cc2c1NC(=O)C2(c1c(C)n(C)n(-c2ccccc2)c1=O)c1c(C)n(C)n(-c2ccccc2)c1=O,-,-,-,-,-
CN(c1ccccc1)S(=O)(=O)c1ccc(NC(=O)c2nc(S(C)(=O)=O)ncc2Cl)cc1,-,-,-,48.9,-
Cc1cccc(N2CCN(C(=O)c3ccc(CS(=O)(=O)c4ccccc4C)o3)CC2C)c1 (centres undefined),-,-,-,50.4,-
Cc1onc(-c2c(Cl)cccc2Cl)c1CO/N=C(\C#N)c1c(Cl)cccc1Cl,-,-,-,49,-
O=C(Nc1cccc(C(F)(F)F)c1)c1ccc(Cn2cc(Br)cn2)o1,-,57,-,54,-
COc1ccccc1CN1C(=O)[C@@H]2Cc3c([nH]c4ccccc34)C(C)(C)N2C1=O,-,-,-,-,-
O=c1cc(N2CCc3ccccc3C2)[nH]c(=O)n1C1CCCCC1,-,-,-,-,-
O=C(COC(=O)CCc1nc2ccccc2c(=O)[nH]1)Nc1ccc2c(c1)OCO2,-,-,-,-,-
